Data on twelve molecules can be found in ChEMBL document CHEMBL1122659, “Synthesis of some phosphonates with antiherpetic activity” (1984).

Assay [1] can be described thus: In vitro ability to inhibit the herpes HSV-2 virus. The assay is classed as functional, herpes simplex virus. As to conditions: Oryctolagus cuniculus.
For assay [2], the species on record is Mus musculus. Nature of the assay: Percent survival rate of mice infected intravaginally with herpes simplex virus type 2 at daily dosage of 2.5%(treatment initiated 4-h postinfection and continued for 7 days). The class given is functional. The essentials:
(§1)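 Mice infected intravaginally with HSV-2. Test agent suspended in gum tragacanth and applied intravaginally. Survival recorded.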

For assay [3], the species on record is Mus musculus. Nature of the assay: Average survival rate of mice infected intravaginally with herpes simplex virus type 2 at daily dosage of 5%(treatment initiated 4-h postinfection and continued for 7 days). The class given is functional. In outline:
as §1

For assay [4], the species on record is Mus musculus. In words: Average survival rate of mice infected intravaginally with herpes simplex virus type 2 with placebo (treatment initiated 4-h postinfection and continued for 7 days).
The species named for assay [5] is Mus musculus. In words: Percent survival rate of mice infected intravaginally with herpes simplex virus type 2 at daily dosage of 5%(treatment initiated 4-h postinfection and continued for 7 days). The assay is classed as functional. The essentials:
as §1

For assay [6], the species on record is Mus musculus. Nature of the assay: Percent survival rate of mice infected intravaginally with herpes simplex virus type 2 at daily dosage of 10%(treatment initiated 4-h postinfection and continued for 7 days). The class given is functional. In outline: as §1
For assay [7], the species on record is Mus musculus. In words: Average survival rate of mice infected intravaginally with herpes simplex virus type 2 at daily dosage of 10%(treatment initiated 4-h postinfection and continued for 7 days). The assay is classed as functional. In outline: as §1
For a further assay, the species on record is Oryctolagus cuniculus. In words: In vitro ability to inhibit the herpes HSV-2 virus; Inactive. The class given is functional, organism-based. As to conditions: herpes simplex virus.

In brackets after ≈: the same amount, converted by molar mass. Activity calls are given as the source filed them. The rule behind the calls is not given here.

Take `CCOC(=O)c1ccc(OCCCCCCP(=O)(OCC)OCC)cc1`: the MIC in assay [1] stood at 6 µg/mL (≈ 15.5 µM).
In assay [1], `CCOP(=O)(CCCCCCOc1c(Cl)cccc1Cl)OCC` had an MIC of 12 µg/mL (≈ 31.3 µM).
On the same count and under the same terms, in the case of `CCCOP(=O)(CCCCCCOc1ccc(OC)cc1Cl)OCCC` it was 6 µg/mL (≈ 14.7 µM).
As for `CCOP(=O)(OCC)C(CCCCOc1ccc(OC)cc1Cl)C(C)=O` (stereo not drawn), the MIC in assay [1] stood at 12 µg/mL (≈ 29.5 µM).
As for `CCOP(=O)(OCC)C(CCCCCOc1ccc(OC)cc1Cl)C(C)=O` (stereo not drawn), the MIC in assay [1] is 6 µg/mL (≈ 14.3 µM).
Regarding `CCOP(=O)(OCC)C(CCCCCCOc1ccc(OC)cc1Cl)C(C)=O` (stereo not drawn), the MIC in assay [1] was determined as 6 µg/mL (≈ 13.8 µM).
In assay [1], `CCOP(=O)(OCC)C(CCCCCCCCOc1ccc(OC)cc1Cl)C(C)=O` (stereo not drawn) showed an MIC of 6 µg/mL (≈ 13 µM).
Regarding `CCOC(=O)C(CCCCCCOc1ccc(OC)cc1Cl)P(=O)(OCC)OCC` (stereo not drawn), the Survival in the assay filed under Mus musculus [2] is reported as 10%; in the assay filed under Mus musculus [5], 10%; in the assay listed under Mus musculus [6], 20%. The Average survival in the assay listed under Mus musculus [3] was >7.3 days; in the assay listed under Mus musculus [4], >8.1 days; in the assay filed under Mus musculus [7], >8.7 days. In addition, the MIC in assay [1] was determined as 3 µg/mL (≈ 6.45 µM).
As for `CCOP(=O)(OCC)C(CCCCc1ccc(OC)cc1)C(C)=O` (stereo not drawn), the MIC in assay [1] is 25 µg/mL (≈ 70.1 µM).
In the case of `CCOP(=O)(OCC)C(CCCCCCCOc1ccc(OC)cc1Cl)C(C)=O` (stereo not drawn), the MIC in assay [1] came out at 6 µg/mL (≈ 13.4 µM).
As to `CCOP(=O)(CCCCCCCCOc1ccc(OC)cc1Cl)OCC`, in the assay filed under Oryctolagus cuniculus, the MIC entry was “inactive”.
For `CCOP(=O)(CCCCCCCOc1ccc(OC)cc1Cl)OCC`, the MIC entry in the assay filed under Oryctolagus cuniculus was “inactive”.
